Test [1] is filed under the species Homo sapiens. The test can be described thus: Inhibition of N-terminal GST-tagged HSP90/Cdc37 (unknown origin) interaction expressed in Escherichia coli preincubated with Cdc37 for 1 hr followed by addition to HSP90 by GST-pull down assay. The essentials: (§1)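 Pull-down with 10 μg GST-Hsp90 N-terminal domain immobilised as bait on glutathione resin spin columns. Compound incubated with Cdc37 for 1 h at 37 °C, then added to the columns. Loading buffer 25 mM Tris, 0.15 M NaCl, pH 7.2; elution with extra 10 mM reduced glutathione; spins 1 min at 1,000 × g, 4 °C. Eluate analysed by SDS-PAGE and anti-GST/anti-His western blot.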

The test system of test [2] is A549. Briefly: Antiproliferative activity against human A549 cells after 72 hrs by MTT assay. Format: functional, cell-based. The conditions noted are these: A549, 72 h. A digest of the protocol:
(§2)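 Cells seeded at 10000/well and left 24 h, then exposed to compounds in DMSO (200 μM down to 0.823 μM, three-fold steps) for 72 h at 37 °C. Viability was read by MTT (5 mg/mL in PBS) with formazan dissolved in DMSO, OD at 490 nm. IC50 was taken from parallel experiments as mean ± SD. Media: MCF-7 in MEM, SKBR-3 in RPMI-1640, A549 in F12K, each with 10% FCS.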
On the technique in general: Tetrazolium dyes change colour on reduction, which living cells bring about.

The species named for test [3] is Homo sapiens. The test can be described thus: Inhibition of full length His-tagged HSP90/GST-tagged Cdc37 (unknown origin) interaction at 100 uM after 1 hr by HTRF assay relative to control. The essentials:
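HTRF assay using His-tagged full-length Hsp90 and GST-tagged Cdc37 M, each 250 nM final, in PBS with an extra 400 mM KF, pH 7.4. Compound incubated 1 h at 37 °C. Anti-GST-Cryptate and anti-6His-XL665 then added, 0.5 h at 37 °C. Ex 320 nm; ratio = (665/620 nm) × 10000. No-compound negative control and reagent-only blank.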
Background: TR-FRET usually uses a lanthanide donor and a delayed reading to cut background.

The species named for test [4] is Homo sapiens. Briefly: Inhibition of HSP90/Cdc37 protein-protein interaction in human SKBR3 cells assessed as decrease in CDK4 level after 24 hrs by Western blot analysis. Format: cell-based. The essentials: (§3)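 SKBR-3 cells treated with compound at 1, 10 and 50 μM for 24 h. After a PBS rinse and trypsinisation, cells lysed in Tris-HCl pH 7.5 buffer with NaCl, EDTA, NP-40, PMSF, NaF and DTT; lysate spun 12000 rpm, 10 min, 4 °C. Protein by BCA, equal loads on SDS-PAGE. Probed for Hsp90, Akt, Cdk4, β-actin; DyLight 800 secondary, infrared imaging.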

The test system of test [5] is SK-BR-3. The test can be described thus: Effect on HSP90 level in human SKBR3 cells at 1 to 50 uM after 24 hrs by Western blot analysis. The test is classed as functional, cell-based. A digest of the protocol: as §3
Test [6] has as its system MCF7. The test can be described thus: Antiproliferative activity against human MCF7 cells after 72 hrs by MTT assay. Format: functional, cell-based. Conditions: MCF7, 72 h. A digest of the protocol: as §2
Test [7] relates to SK-BR-3. Briefly: Antiproliferative activity against human SKBR3 cells after 72 hrs by MTT assay. Format: functional, cell-based. Conditions: SK-BR-3, 72 h. The essentials: as §2
Test [8] in a line: Inhibition of full length His-tagged HSP90/GST-tagged Cdc37 (unknown origin) interaction after 1 hr by HTRF assay. The arrangement: species or system Homo sapiens. A digest of the protocol: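 Final 250 nM each of His-Hsp90 (full length) and GST-Cdc37 M in PBS with extra 400 mM KF, pH 7.4. Compound added (300 μM to 1.23 μM, three-fold steps), 1 h at 37 °C. Anti-GST-cryptate and anti-6His-XL665 added, 0.5 h at 37 °C. TR-FRET read at ex 320 nm, em 665/620 nm, ratio ×10000. No-compound and reagent-only controls included.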

Test [9] is filed under the species Homo sapiens. Briefly: Inhibition of HSP90/Cdc37 protein-protein interaction in human SKBR3 cells assessed as decrease in Akt level after 24 hrs by Western blot analysis. Format: cell-based. A digest of the protocol: as §3
A general note: Immunoblotting shows a protein as a band on a membrane.

A further test addresses Heat shock protein HSP90 (Homo sapiens, UniProt P07900+P08238). Briefly: Binding affinity to N-terminal GST-tagged HSP90 (unknown origin) expressed in Escherichia coli by biolayer interferometry analysis.
For test [10], the system named is SK-BR-3. The test can be described thus: Antiproliferative activity against human SKBR3 cells at 10 uM after 72 hrs by MTT assay relative to control. The test is classed as functional.
Test [11] has as its system MCF7. The test can be described thus: Antiproliferative activity against human MCF7 cells at 10 uM after 72 hrs by MTT assay relative to control. Format: functional.
The species named for test [12] is Homo sapiens. The test can be described thus: Inhibition of full length His-tagged HSP90/GST-tagged Cdc37 (unknown origin) interaction at 10 uM after 1 hr by HTRF assay relative to control.
Test [13] relates to A549. Briefly: Antiproliferative activity against human A549 cells at 10 uM after 72 hrs by MTT assay relative to control. The test is classed as functional.
The species named for test [14] is Homo sapiens. The test can be described thus: Inhibition of N-terminal GST-tagged HSP90/Cdc37 (unknown origin) interaction expressed in Escherichia coli at 20 uM preincubated with Cdc37 for 1 hr followed by addition to HSP90 by GST-pull down assay. The essentials: as §1

Active and inactive are the calls of the source. The rule behind the calls is not given here.

What is called inhibition is the share of the control response that was lost under treatment. As a reminder, the IC50 is the concentration at which inhibition is half-maximal. Read a low IC50 as higher potency. One may read the Kd as the constant that tells how readily two partners part at equilibrium. As to `Cn1nccc1NS(=O)(=O)c1ccc(NC(=O)CCC(=O)Nc2ccc(S(=O)(=O)Nc3ccnn3C)cc2)cc1`, the inhibition entry was “Dose-dependent effect” in the test filed under Homo sapiens [1], 79.4% in the test listed under Homo sapiens [3], “Dose-dependent effect” in the test listed under Homo sapiens [4] and “Dose-dependent effect” in the test listed under Homo sapiens [9]. In addition, the half-maximal inhibitory concentration (IC50) is 38.4 µM with A549 [2], 26.4 µM in the test with MCF7 [6], 14.7 µM in the test on SK-BR-3 [7] and 27 to 27.4 µM in test [8]. The result with SK-BR-3 [5] was inactive. At Heat shock protein HSP90, this molecule yielded a Kd of 40 to 40.4 µM.

In the case of `CC1=C(O)C(=O)C=C2C1=CC=C1[C@@]2(C)CC[C@@]2(C)[C@@H]3C[C@](C)(C(=O)O)CC[C@]3(C)CC[C@]12C` [CELASTROL], the inhibition in the test listed under Homo sapiens [3] was 92.3%; in the test listed under Homo sapiens [4], “Dose-dependent effect”; in the test listed under Homo sapiens [9] it was “Dose-dependent effect”; in the test filed under Homo sapiens [12] it was 79.3%. Further, the Activity in the test on SK-BR-3 [10] is reported as 97.62%; with MCF7 [11] it was 98.62%; with A549 [13], 95.43%. Besides, the result in the test on SK-BR-3 [5] was inactive. Moreover, in the test filed under Homo sapiens [14], the inhibition entry was “Active”.

The record behind these values is ChEMBL document CHEMBL4138078, “Structure-based virtual screening and optimization of modulators targeting Hsp90-Cdc37 interaction” (Eur J Med Chem, 2017).
